ChEMBL document CHEMBL3132745, “Synthesis and Antimicrobial Activities of His(2-aryl)-Arg and Trp-His(2-aryl) Classes of Dipeptidomimetics” (Medchemcomm, 2014)
≈ marks a conversion by molar mass, not a printed value. Calls of active or inactive are those of the source. The rule behind the calls is not given here. Residues, ends and D or L forms follow the SMILES beside them. *: point of attachment. Boc = CC(C)(C)OC(=O)*; NHBn = c1ccc(CN*)cc1

What was measured:
Pichia kudriavzevii = experiment: Antifungal activity against Candida krusei assessed as growth inhibition; type: functional, organism-based
Candida albicans = experiment: Antifungal activity against Candida albicans assessed as growth inhibition; type: functional, organism-based
Nakaseomyces glabratus = experiment: Antifungal activity against Candida glabrata assessed as growth inhibition; type: functional, organism-based
SK-MEL = experiment: Cytotoxicity against human SK-MEL cells assessed as cell viability after 48 hrs by neutral red uptake assay; type: cell-based
Procedure, shortened: (§1)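 Neutral red uptake assay on human cancer lines (SK-MEL, KB, BT-549, SK-OV-3) and noncancerous mammalian cells (VERO, LLC-PK1). Highest tested concentration was 10 µg/mL.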

Vero = experiment: Cytotoxicity against african green monkey Vero cells assessed as cell viability after 48 hrs by neutral red uptake assay; type: cell-based; settings: chlorocebus sabaeus; procedure, shortened: as §1
Cryptococcus neoformans = experiment: Antifungal activity against Cryptococcus neoformans ATCC 90113 assessed as growth inhibition after 70-74 hrs by CLSI method; type: functional, organism-based
BT-549 = experiment: Cytotoxicity against human BT549 cells assessed as cell viability after 48 hrs by neutral red uptake assay; type: cell-based; settings: bt-549, 48 h; procedure, shortened: as §1
KB = experiment: Cytotoxicity against human KB cells assessed as cell viability after 48 hrs by neutral red uptake assay; type: cell-based; procedure, shortened: as §1
Aspergillus fumigatus = experiment: Antifungal activity against Aspergillus fumigatus assessed as growth inhibition; type: functional, organism-based
LLC-PK1 = experiment: Cytotoxicity against pig LLC-PK1 cells assessed as cell viability after 48 hrs by neutral red uptake assay; type: cell-based, Sus scrofa; settings: llc-pk1, 48 h; procedure, shortened: as §1
Escherichia coli = experiment: Antibacterial activity against Escherichia coli ATCC 35218 assessed as growth inhibition after 16-20 hrs by CLSI method; type: functional, organism-based
SK-OV-3 = experiment: Cytotoxicity against human SKOV3 cells assessed as cell viability after 48 hrs by neutral red uptake assay; type: cell-based; settings: sk-ov-3, 48 h; procedure, shortened: as §1
[1] = Cryptococcus neoformans, ATCC 90113, read-out: IC50
[2] = Cryptococcus neoformans, ATCC 90113

SMILES	MIC (Cryptococcus neoformans)	MIC (Cryptococcus neoformans; [2])	growth inhibition (GI) (Pichia kudriavzevii)	growth inhibition (GI) (Candida albicans)	growth inhibition (GI) (Nakaseomyces glabratus)	Activity (SK-MEL)	Activity (Vero)	IC50 (Cryptococcus neoformans)	MFC (Cryptococcus neoformans)	Activity (BT-549)	Activity (KB)	growth inhibition (GI) (Aspergillus fumigatus)	Activity (LLC-PK1)	growth inhibition (GI) (Escherichia coli)	Activity (SK-OV-3)	IC50 (Cryptococcus neoformans; [1])	MFC (Cryptococcus neoformans; [2])
Cc1ccc(-c2nc(C[C@H](NC(=O)[C@H](Cc3c[nH]c4ccccc34)NC(=O)OC(C)(C)C)C(=O)NCc3ccccc3)c[nH]2)cc1	inactive		inactive	inactive	inactive	> 10 µg/mL	> 10 µg/mL	Not Active	inactive	> 10 µg/mL	> 10 µg/mL	inactive	> 10 µg/mL	inactive	> 10 µg/mL		
COC(=O)[C@H](CCCNC(=N)N)NC(=O)[C@@H](N)Cc1c[nH]c(-c2ccc(C)cc2)n1	inactive		inactive	inactive	inactive	> 10 µg/mL	> 10 µg/mL	Not Active	inactive	> 10 µg/mL	> 10 µg/mL	inactive	> 10 µg/mL	inactive	> 10 µg/mL		
N[C@@H](Cc1c[nH]c2ccccc12)C(=O)N[C@@H](Cc1c[nH]cn1)C(=O)NCc1ccccc1 (H-Trp-His-NHBn)	inactive		inactive	inactive	inactive	> 10 µg/mL	> 10 µg/mL	Not Active	inactive	> 10 µg/mL	> 10 µg/mL	inactive	> 10 µg/mL	inactive	> 10 µg/mL		
CC(C)(C)OC(=O)N[C@@H](Cc1c[nH]c2ccccc12)C(=O)N[C@@H](Cc1c[nH]c(-c2cccc3ccccc23)n1)C(=O)NCc1ccccc1	inactive		inactive	inactive	inactive	> 10 µg/mL	> 10 µg/mL	Not Active	inactive	> 10 µg/mL	> 10 µg/mL	inactive	> 10 µg/mL	inactive	> 10 µg/mL		
N=C(N)NCCC[C@H](NC(=O)[C@@H](N)Cc1c[nH]cn1)C(=O)NCc1ccccc1 (H-His-Arg-NHBn)	inactive		inactive	inactive	inactive	> 10 µg/mL	> 10 µg/mL	Not Active	inactive	> 10 µg/mL	> 10 µg/mL	inactive	> 10 µg/mL	inactive	> 10 µg/mL		
COC(=O)[C@H](CCCNC(=N)N)NC(=O)[C@H](Cc1c[nH]c(-c2ccc(OC)cc2)n1)NC(=O)OC(C)(C)C	inactive		inactive	inactive	inactive	> 10 µg/mL	> 10 µg/mL	Not Active	inactive	> 10 µg/mL	> 10 µg/mL	inactive	> 10 µg/mL	inactive	> 10 µg/mL		
COC(=O)[C@H](CCCNC(=N)N)NC(=O)[C@H](Cc1c[nH]c(-c2ccc(C(C)(C)C)cc2)n1)NC(=O)OC(C)(C)C	inactive		inactive	inactive	inactive	> 10 µg/mL	> 10 µg/mL	Not Active	inactive	> 10 µg/mL	> 10 µg/mL	inactive	> 10 µg/mL	inactive	> 10 µg/mL		
CC(C)(C)OC(=O)N[C@@H](Cc1c[nH]cn1)C(=O)N[C@@H](CCCNC(=N)N)C(=O)NCc1ccccc1 (Boc-His-Arg-NHBn)	inactive		inactive	inactive	inactive	> 10 µg/mL	> 10 µg/mL	Not Active	inactive	> 10 µg/mL	> 10 µg/mL	inactive	> 10 µg/mL	inactive	> 10 µg/mL		

Now from value to compound, other results behind:

MIC (Cryptococcus neoformans)	MIC (Cryptococcus neoformans; [2])	SMILES	growth inhibition (GI) (Pichia kudriavzevii)	growth inhibition (GI) (Candida albicans)	growth inhibition (GI) (Nakaseomyces glabratus)	Activity (SK-MEL)	Activity (Vero)	IC50 (Cryptococcus neoformans)	MFC (Cryptococcus neoformans)	Activity (BT-549)	Activity (KB)	growth inhibition (GI) (Aspergillus fumigatus)	Activity (LLC-PK1)	growth inhibition (GI) (Escherichia coli)	Activity (SK-OV-3)	IC50 (Cryptococcus neoformans; [1])	MFC (Cryptococcus neoformans; [2])
inactive		CC(C)(C)OC(=O)N[C@@H](Cc1c[nH]c2ccccc12)C(=O)N[C@@H](Cc1c[nH]c(-c2ccc(-c3ccccc3)cc2)n1)C(=O)NCc1ccccc1	inactive	inactive	inactive	> 10 µg/mL	> 10 µg/mL	Not Active	inactive	> 10 µg/mL	> 10 µg/mL	inactive	> 10 µg/mL	inactive	> 10 µg/mL		
inactive		COC(=O)[C@H](CCCNC(=N)N)NC(=O)[C@H](Cc1c[nH]c(-c2ccc(C)cc2)n1)NC(=O)OC(C)(C)C	inactive	inactive	inactive	> 10 µg/mL	> 10 µg/mL		inactive	> 10 µg/mL	> 10 µg/mL	inactive	> 10 µg/mL	inactive	> 10 µg/mL	16.9 µg/mL (≈ 32.9 µM)	
inactive		COc1ccc(-c2nc(C[C@H](N)C(=O)N[C@@H](CCCNC(=N)N)C(=O)NCc3ccccc3)c[nH]2)cc1	inactive	inactive	inactive	> 10 µg/mL	> 10 µg/mL	Not Active	inactive	> 10 µg/mL	> 10 µg/mL	inactive	> 10 µg/mL	inactive	> 10 µg/mL		
inactive		COC(=O)[C@H](Cc1c[nH]c(-c2ccc(C(C)(C)C)cc2)n1)NC(=O)[C@@H](N)Cc1c[nH]c2ccccc12	inactive	inactive	inactive	> 10 µg/mL	> 10 µg/mL		inactive	> 10 µg/mL	> 10 µg/mL	inactive	> 10 µg/mL	inactive	> 10 µg/mL	18.8 µg/mL (≈ 38.6 µM)	
inactive		COC(=O)[C@H](Cc1c[nH]c(-c2ccccc2)n1)NC(=O)[C@H](Cc1c[nH]c2ccccc12)NC(=O)OC(C)(C)C	inactive	inactive	inactive	> 10 µg/mL	> 10 µg/mL	Not Active	inactive	> 10 µg/mL	> 10 µg/mL	inactive	> 10 µg/mL	inactive	> 10 µg/mL		
	20 µg/mL (≈ 43.7 µM)	COC(=O)[C@H](CCCNC(=N)N)NC(=O)[C@@H](N)Cc1c[nH]c(-c2ccc(C(C)(C)C)cc2)n1	inactive	inactive	inactive	> 10 µg/mL	> 10 µg/mL			> 10 µg/mL	> 10 µg/mL	inactive	> 10 µg/mL	inactive	> 10 µg/mL	10.2 µg/mL (≈ 22.2 µM)	20 µg/mL (≈ 43.7 µM)
inactive		COC(=O)[C@H](CCCNC(=N)N)NC(=O)[C@@H](N)Cc1c[nH]c(-c2ccccc2)n1	inactive	inactive	inactive	> 10 µg/mL	> 10 µg/mL		inactive	> 10 µg/mL	> 10 µg/mL	inactive	> 10 µg/mL	inactive	> 10 µg/mL	10.6 µg/mL (≈ 26.3 µM)	
